For series [1], the system named is BT-549. Nature of the series: Antitumor activity against human BT-549 cells xenografted SCID mouse assessed as survival time prolongation at 2 ug, ip.
Series [2] deals with BT-549. The series can be described thus: Antitumor activity against human BT-549 cells xenografted SCID mouse co-transfected with human gamma delta T lymphocytes assessed as survival time prolongation at 2 ug, ip coadministered with human recombinant IL2. The series is classed as functional, organism-based. Summed up: (§1)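 SCID mice were conditioned by irradiation and anti-asialo-GM1 monoclonal antibody. On day 0 they received a single ip injection of BT549 breast cancer cells (2 × 10⁶/mouse). Drug was given ip (2 µg or 5 µg) with the tumor cells, alone or with ip human rIL-2 (300 ng). Where indicated, purified human γδ T cells (2 × 10⁷/mouse) were added. Cells and drug were reinjected every 15 days, with IL-2 on the same day and days 3 and 6 after. Read-out was mean survival time in days.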
In general terms: A xenograft is tissue or cells of one species grown in another, often human tumour cells in immunodeficient mice.

In series [3] the test system is BT-549. Nature of the series: Antitumor activity against human BT-549 cells xenografted SCID mouse co-transfected with human gamma delta T lymphocytes assessed as survival time prolongation at 5 ug, ip coadministered with human recombinant IL2. The series is classed as functional, organism-based. Summed up: as §1
The test system of series [4] is K562. The series can be described thus: Induction of apoptosis in human K-562 cells expressing Bcr-Abl at <50 uM by flow cytometry. Format: functional, cell-based. On the technique in general: Flow cytometry measures light scatter and fluorescence of single cells or particles in a stream.
For series [5], the system named is BT-549. Nature of the series: Antitumor activity against human BT-549 cells xenografted SCID mouse assessed as survival time prolongation at 2 ug, ip. The series is classed as functional, cell-based. Summed up: as §1
The test system of the next series is CCRF-CEM. Nature of the series: Induction of apoptosis in human CCRF-CEM cells at 100 uM by flow cytometry. Format: functional. Summed up: (§2)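 Tumor cells were exposed to 100 µM compound. Cells (1 × 10⁶) were washed in PBS, pelleted at 200g for 5 min, and stained with FITC-annexin V plus propidium iodide for 15 min at 20 °C. The percentage of annexin-V-positive cells was measured by flow cytometry.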

Series [6] deals with K562. Nature of the series: Induction of apoptosis in human K-562 cells expressing Bcr-Abl at 100 uM by flow cytometry. The series is classed as functional. Summed up:
as §2

Series [7] is described as follows: Induction of apoptosis in human CEM-VBL300 cells expressing p-glycoprotein at 100 uM by flow cytometry. Format: functional. Summed up:
as §2

For series [8], the system named is BT-549. The series can be described thus: Antitumor activity against human BT-549 cells xenografted SCID mouse co-transfected with human gamma delta T lymphocytes assessed as survival time prolongation at 5 ug, ip. Format: functional, cell-based. Summed up: as §1
Series [9] is described as follows: Cytotoxicity against human CFU-GM cells at 100 uM after 7 days.
Series [10] in a line: Stimulation of human Vgamma9Vdelta2 T lymphocytes assessed as gamma delta expansion factor after 7 days. The series is classed as functional.
The subject of a further series is HuT78. The series can be described thus: Induction of apoptosis in human HUT78 cells at 100 uM by flow cytometry. Format: functional. Summed up:
as §2

Series [11] has as its target T1, Farnesyl pyrophosphate synthase (Homo sapiens, UniProt P14324).
T1 sequence (P14324 whole entry): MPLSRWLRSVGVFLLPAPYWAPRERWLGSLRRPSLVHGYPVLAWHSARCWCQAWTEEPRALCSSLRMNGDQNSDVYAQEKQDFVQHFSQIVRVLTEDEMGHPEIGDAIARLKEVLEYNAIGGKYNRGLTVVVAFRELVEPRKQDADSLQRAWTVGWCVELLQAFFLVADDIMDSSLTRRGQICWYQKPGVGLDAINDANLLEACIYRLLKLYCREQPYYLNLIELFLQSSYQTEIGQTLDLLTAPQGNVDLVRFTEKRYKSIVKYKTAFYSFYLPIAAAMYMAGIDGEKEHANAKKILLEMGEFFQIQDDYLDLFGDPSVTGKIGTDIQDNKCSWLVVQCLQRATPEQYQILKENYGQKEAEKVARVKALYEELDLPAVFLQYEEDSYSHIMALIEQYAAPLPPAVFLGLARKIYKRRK
The series can be described thus: Inhibition of human FPP synthase expressed in Escherichia coli BL21 (DE3).

Series [12] relates to BT-549. Nature of the series: Antitumor activity against human BT-549 cells xenografted SCID mouse co-transfected with human gamma delta T lymphocytes assessed as survival time prolongation at 2 ug, ip. The series is classed as functional, cell-based. Summed up: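 SCID mice conditioned by irradiation plus anti-asialo-GM1 antibody; day 0 single i.p. BT549 (2 × 10⁶/mouse) with concomitant i.p. drug (2 µg), ± rIL-2 (300 ng), plus highly purified human γδ T cells (2 × 10⁷/mouse). γδ T cells and drug re-injected every 15 days; rIL-2 the same day and 3 and 6 days after each. Read-out: mean survival time (days).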

The source made the active and inactive calls. The rule behind the calls is not given here.

As to `O.O=P(O)(O)C(O)(Cn1ccnc1)P(=O)(O)O` [ZOLEDRONIC ACID], the result in the series on BT-549 [1], with K562 [4], in the series on BT-549 [5] and in the series on BT-549 [8] was inactive. In addition, the result in the series with BT-549 [2] and with BT-549 [3] was Active. Besides, the Activity was determined as 20% with CCRF-CEM; 16% in the series with K562 [6]; 22% in series [7]; 18% in series [9]; 0.1 µM in [10]; 24% with HuT78.
The IC50 is the point on the concentration scale where inhibition reaches its midpoint. For `O=P(O)(O)C(CSc1ncc[nH]1)P(=O)(O)O`, the Activity in series [10] was greater than 10 µM. Besides, the IC50 in series [11] was determined as 28.1 nM.
`O=P(O)(O)C(Cn1ccnc1)P(=O)(O)O`: the result with BT-549 [1], with K562 [4] and with BT-549 [5] was inactive. The result with BT-549 [12] was Active. Also, the Activity was 22% in the series with CCRF-CEM; 15% with K562 [6]; 37% in series [7]; 15% in series [9]; 0.001 µM in series [10]; 40% in the series with HuT78.
Take `O=P(O)(O)C(Cn1cccn1)P(=O)(O)O`: the Activity in series [10] was greater than 10 µM. Further, in [11], the IC50 turned out to be 3070 nM.
For the compound `O=P(O)(O)C(Cn1cnc2c(Cl)ncnc21)P(=O)(O)O`, the Activity in [10] came to 0.1 µM. In addition, in series [11], 883 nM corresponded to half-maximal inhibition (IC50).
Turning to `O=P(O)(O)C(Cn1cnc2ccccc21)P(=O)(O)O`, in series [10], the Activity was 1 µM. In addition, the IC50 in [11] is 16.1 nM.
In the case of `O=P(O)(O)C(Cn1cnc2cncnc21)P(=O)(O)O`, the Activity in series [10] was determined as 0.2 µM. Moreover, the half-inhibitory concentration (IC50) in series [11] was 388 nM.

These data come from ChEMBL document CHEMBL1142544 (J Med Chem, 2008).
